Source: ChEMBL document CHEMBL1153560, “In vitro activities of doripenem and six comparator drugs against 423 aerobic and anaerobic bacterial isolates from infected diabetic foot wounds” (2008)

Tested on: Clostridium perfringens
Assay: Antibacterial activity against Clostridium perfringens isolated from patient with diabetic foot infection assessed as percent resistant isolates after 44 to 48 hrs by agar dilution method
Type: functional
Summary of the method: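 Agar dilution per CLSI M11-A7. Twofold drug dilutions made on the test day and added to molten agar. Replicator-applied inoculum of 10^5 CFU/spot. Drug-free control plates inoculated before and after each drug set. Incubation at 37°C for 44 to 48 h, anaerobic chamber. MIC taken as the lowest concentration giving no growth or a marked change in growth versus controls.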

CCC[C@@H]1C[C@@H](C(=O)N[C@@H]([C@H]2O[C@H](SC)[C@H](O)[C@@H](O)[C@H]2O)[C@H](C)Cl)N(C)C1 [CLINDAMYCIN]
Activity: 0%

C[C@@H](O)[C@H]1C(=O)N2C(C(=O)O)=C(S[C@@H]3CN[C@H](CNS(N)(=O)=O)C3)[C@H](C)[C@H]12 [DORIPENEM]
Activity: 0%

C[C@@H](O)[C@H]1C(=O)N2C(C(=O)O)=C(S[C@@H]3CN[C@H](C(=O)Nc4cccc(C(=O)O)c4)C3)[C@H](C)[C@H]12 [ERTAPENEM]
Activity: 0%

C[C@@H](O)[C@H]1C(=O)N2C(C(=O)O)=C(SCCNC=N)C[C@H]12 [IMIPENEM ANHYDROUS]
Activity: 0%

C[C@@H](O)[C@H]1C(=O)N2C(C(=O)O)=C(S[C@@H]3CN[C@H](C(=O)N(C)C)C3)[C@H](C)[C@H]12 [MEROPENEM]
Activity: 0%

Cc1ncc([N+](=O)[O-])n1CCO [METRONIDAZOLE]
Activity: 0%
